Rows were chosen to be rich in hits. Some 2.1% of all compounds tested hit in one or more screens of this group.
B2AR ag = agonists of human beta-2 adrenergic receptor inducing internalization | P07550 | Am2.2-beta2AR cells, FAP receptor internalization, flow cytometry | response, % (test concentration not listed) | 340,000 tested, 0.43% active | AID 504454;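 active = response above a set limit, near 3 SD of response in nonfluorescent compounds, cut at about 42% in these data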
HKDC1 inhibitor = inhibitors of human hexokinase HKDC1; recombinant HKDC1, G6PDH/diaphorase resazurin coupled fluorescence; inhibition, % at 20 µM; 340,000 tested, 0.16% active; Q2TB90;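 active = inhibition above about 35% when tested at 20 µM, limit read from the data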;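 also: plate controls were DMSO wells with enzyme for no effect and DMSO wells lacking enzyme for full effect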
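Material – in-house recombinant HK5 (HKDC1) enzyme · Quantity – HKDC1 at 5 µg/mL · Buffer or medium – pH 8.0 Tris buffer with 10 mM MgCl2 · Reagent – glucose with 1 mM ATP · Dosing – single 20 µM dose · Times – reaction time 90 min, room temperature, protected from light · Technique – resorufin fluorescence at 613 nm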
aDG glyco act = alpha-DG glycosylation activation; activation, % at 10 µM; AID 624168; Pro5-aDG cells, alpha-DG glycosylation AlphaScreen (IIH6); 0% Pro5, 100% B10-LARGE cell signal; 360,000 tested, 0.22% active;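 active = activation of at least 8% versus controls, or a plate z-score of at least 8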;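 also: Pro5 are CHO cells carrying HIG-tagged alpha-DG that lacks glycosylation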
Cardio protect = myocardial damage modulation in H9c2 cells. H9c2 cardiomyocytes, H2O2 injury protection, ATPLite, 2 h. protection from H2O2 cell death, % at 20 µM. 360,000 tested, 0.63% active. AID 588492;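 active = compounds giving at least 50% protection of heart cells from peroxide-induced death in the single-dose screen, raw or plate-pattern-corrected value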;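 also: 0% = DMSO wells with peroxide and 100% = DMSO wells without peroxide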
PfGluPho inh = PfG6PD (Plasmodium falciparum) enzyme inhibition; PfGluPho enzyme, NADPH resazurin-diaphorase fluorescence; inhibition, % at 20 µM; 350,000 tested, 0.78% active;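 active = inhibition reaching at least a set limit at 20 µM in the primary screen, cut at about 59% in these data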;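 also: 0% = DMSO wells with substrate and 100% = DMSO wells lacking glucose-6-phosphate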
UCH37 inh = human UCH37 deubiquitinating enzyme inhibition; Q9Y5K5; purified proteasome/UCH37, Ub-AMC cleavage fluorescence; inhibition, % (concentration not given with the values); 330,000 tested, 0.33% active; AID 588478;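 active = mean inhibition over replicate wells above about 20%, limit read from the data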;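 also: 0% = compound-free wells with enzyme and 100% = wells lacking proteasome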
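Assay system: Proteasome-bound UCH37. Buffer or medium: pH 7.4 Tris-HCl (50 mM) with ovalbumin, ATP-MgCl2, DTT. Incubation: 30 min preincubation with enzyme, 25 min cleavage at room temperature. Measured by: fluorescence, ex 355 nm, em 460 nm. Read-out basis: percent inhibition. Control set: wells without proteasome as full block, compound-free enzyme plus substrate as uninhibited.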
aDG glyco conf = confirmation of alpha dystroglycan glycosylation activators. shares compounds with aDG glyco act. Pro5-aDG cells, alpha-DG glycosylation, IIH6 AlphaLISA; scaled to LARGE-overexpressing B10 cells as 100%. activation, % at 10 µM (by protocol). 600 tested, 17% active;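 active = activation of at least 7% in one or more replicates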;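 also: cells exposed to compound for two days before detection; 0% = DMSO-treated Pro5 cells and 100% = DMSO-treated B10-LARGE cells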
An asterisk follows results filed as active; nt = not tested or not shown.

SMILES	B2AR ag	HKDC1 inhibitor	aDG glyco act	Cardio protect	PfGluPho inh	UCH37 inh	aDG glyco conf
CN(C)CCCNC(=O)C[C@H]1C[C@H](C(=O)N2CCOCC2)[C@@]2(C)c3[nH]c4ccc(Cl)cc4c3CCN2C1=O	-2	3	5.2*	1	10	0	-1
C[C@@H]1CN([C@H](C)CO)C(=O)CCCn2nncc2CO[C@@H]1CN(C)C(=O)Nc1ccc(N2CCN(C)CC2)cc1	nt	nt	8.5*	11	1	nt	1
COCC1CCN(C(=O)c2cc(COc3ccc4ncccc4c3)on2)CC1	-9	-5	6.7*	-22	0	-1	-1
CCOc1ccccc1C=NNc1cnn(Cc2ccccc2)c(=O)c1Cl	nt	nt	nt	nt	nt	-2	nt
Cc1ccc(CS(=O)Cc2ccc(C(=O)NCc3cccs3)o2)cc1 (stereo not drawn)	-2	7	6.1*	-4	11	-1	0
O=C(NCCc1ccccc1)C(c1cccs1)N(C(=O)c1csnn1)C1CC1 (stereo not drawn)	1	-6	0	4	-4	3	nt
CCCc1c(C(=O)NN=Cc2ccccc2OCc2ccc(F)cc2)nnn1-c1nonc1N	nt	nt	nt	nt	nt	-42	nt
CCCCCOc1ccc(NC(=O)C(=O)NCC2CCCN2CC)cc1 (stereo not drawn)	8	-11	11*	4	-15	3	15*
O=C(Nc1cc(Cl)ccc1-n1cncn1)c1ccc([N+](=O)[O-])s1	-14	5	12*	-13	14	2	3.8*
COC(=O)[C@@]1(Cc2ccc(F)cc2)[C@H]2c3cc(C(=O)N4CCCC4)n(CCSCCO)c3C[C@H]2CN1C(=O)c1ccccc1	nt	nt	5.6*	nt	nt	nt	0
CN(C)CCCNS(=O)(=O)c1ccc(NC2CCCCCC2)c([N+](=O)[O-])c1	-3	6	3.3*	6	-2	5	4.9*
COc1ccc(N2CCN(C(=O)CNC(=O)c3ccc4ccccc4c3)CC2)cc1	-2	-5	0	-3	14	2	nt
CC(=O)c1c(C)[nH]c(C(=O)OCC(=O)Nc2ccc(Cl)cc2[N+](=O)[O-])c1C	-22	11	8.4*	-25	-5	5	1
Oc1c(C=NCc2ccncc2)sc2ccccc12	nt	5	nt	nt	16	0	nt
COc1cc2cc(C(=O)NN=Cc3ccccc3Cl)[nH]c2cc1OC	nt	nt	nt	nt	nt	-67	nt
O=C(NN=Cc1cccc(Br)c1)c1ccccc1-n1cccc1	nt	nt	nt	nt	nt	2	nt
CCOc1ccc(NC(=O)c2ccc(F)c(S(=O)(=O)N3CCCC3)c2)cc1	nt	nt	2	-4	8	nt	nt
CN(C)C(=O)c1cn(-c2ccccc2)nc1-c1cccs1	-3	2	62*	12	-23	1	0
O=C(NCCc1cn2ccccc2n1)c1cc(COc2ccc3ncccc3c2)on1	23	2	10*	-20	16	4	1
CCOc1ccc(CCNC(=O)COC(=O)c2cc(OC)cc(OC)c2)cc1OCC	-7	-4	24*	2	1	0	1
Cn1c(CC2C(=O)Nc3ccc(Br)cc32)nc2ccccc2c1=O (stereo not drawn)	15	8	5.2*	10	9	-1	-1
Cn1c(=O)[nH]c(=O)c2c1nc(Br)n2CC=NNC(N)=S	nt	nt	nt	nt	nt	2	nt
CC(CC(=O)Nc1ccccn1)=NNC(=O)C(=O)Nc1ccccc1C	nt	nt	nt	nt	nt	1	nt
CC1=CC(=NOS(=O)(=O)c2ccccc2)C=CC1=O	nt	nt	nt	nt	nt	0	nt
COc1ccccc1CCC(=O)OCC(=O)c1c(N)n(CC(C)C)c(=O)n(C)c1=O	11	1	6.5*	-14	9	-12	-1
SMILES	B2AR ag	HKDC1 inhibitor	aDG glyco act	Cardio protect	PfGluPho inh	UCH37 inh	aDG glyco conf
N#Cc1ccc(-c2nc3c4ccccc4ccn3c2CC2CCCCC2)cc1	nt	nt	22*	nt	nt	nt	7.2*
CCOc1ccc(C2C(C(=O)Nc3ccccc3)=C(C)N=c3sc(=Cc4cccc(OCC(=O)O)c4)c(=O)n32)cc1 (stereo not drawn)	nt	nt	nt	nt	nt	3	nt
CN(C)c1ccc(NC(=O)C(=O)C2C(=O)Nc3ccccc32)cc1 (stereo not drawn)	1	-1	0	-7	-23	8	nt
COC(=O)NN=C(c1ccccc1)C1CCCCC1	nt	nt	nt	nt	nt	2	nt
C=CCNC(=O)CC(=O)NN=Cc1cccc(Br)c1	nt	nt	nt	nt	nt	3	nt
Cc1cc(NC2=CC(=O)C(=O)c3ccccc32)no1	0	28	14*	-18	37	nt	16*
CC(=O)CN1Cc2ccccc2C1=NC(=O)Nc1ccccc1	nt	nt	nt	nt	nt	1	nt
Cc1ccc(S(=O)(=O)N(C)C)cc1NC(=O)COC(=O)Cc1ccccc1F	0	-4	11*	-4	-11	1	0
Cc1cccn2c(=O)c(C(=O)NC3CC(C)CC(C)(C)C3)c(O)nc12 (stereo not drawn)	-2	4	3.6*	-1	-65	-54	2
O=C(OCc1ccccc1)N1CCC2CC1c1cc(Cl)ccc12 (stereo not drawn)	4	1	9.7*	-6	-15	nt	0
CCCCCn1c(CN2CCN(C(=O)c3ccco3)CC2)nc2c1c(=O)n(C)c(=O)n2C	-9	-4	0	16	0	4	nt
COc1cc(/C=C2\CC/C(=C\c3cc(OC)c(OC)c(OC)c3)C2=O)cc(OC)c1OC	8	-5	0	29	7	nt	nt
CC(=NNC(=O)c1cccc(S(=O)(=O)N2CCCC2)c1)c1ccc(C)cc1	nt	nt	nt	nt	nt	3	nt
COc1ccc(-c2nn(-c3ccccc3)cc2C(=O)O)cc1	-8	-5	0	16	4	-3	nt
CC(=NNC(=O)c1cccs1)c1cccnc1	nt	nt	nt	nt	nt	4	nt
Cc1ccc(NC(=O)CCCn2c(=O)[nH]c3ccsc3c2=O)cc1	-4	-5	0	2	1	1	nt
COc1ccc(CNCCC(c2ccc(F)cc2)c2ccc(OC(C)C)cc2)cc1OC (stereo not drawn)	32	2	1	-14	0	nt	nt
CC12CCC(=O)C=C1CCC1C2CCC2(C)C(c3csc(N)n3)CCC12 (stereo not drawn)	17	3	7.0*	-16	7	-2	3
CN(C)c1ccc(C=NNC(=O)C2COc3ccccc3O2)o1 (stereo not drawn)	nt	nt	nt	nt	nt	-3	nt
CCOCCCNC(=O)/C(C#N)=C/c1ccc(-c2ccc(S(=O)(=O)N3CCOCC3)cc2)o1	22	3	0	20	13	-27	nt
CN(CC(=O)Nc1cccc(F)c1)C(=O)c1ccc(N2C(=O)c3ccccc3C2=O)cc1	1	-6	5.1*	-4	-9	2	-1
CN(C)c1cccc(C(=O)NN=Cc2ccsc2)c1	nt	nt	nt	nt	nt	5	nt
Cc1cc(NCc2ccccn2)n2ncc(-c3ccc(Cl)cc3)c2n1	-2	-10	3.0*	-4	20	nt	4.6*
COc1ccc(NC(=O)CC(C)=NNC(=O)c2cnccn2)cc1Cl	nt	nt	nt	nt	nt	1	nt

Screening results from PubChem BioAssay.
